Source: ChEMBL document CHEMBL4007473, “Discovery of Potent and Orally Bioavailable GPR40 Full Agonists Bearing Thiophen-2-ylpropanoic Acid Scaffold” (J Med Chem, 2017)
Activity calls are given as the source filed them. No cut-off for these calls is given here.

Key:
[1] = target: T1, Free fatty acid receptor 1 (Homo sapiens, UniProt O14842); test: Agonist activity at human GPR40 expressed in CHO cells assessed as increase in intracellular Ca2+ flux at 10 uM by Fluo 4-AM dye based assay; format: functional, cell-based
Method in brief: (§1)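 CHO cells stably expressing hGPR40 or hGPR120, seeded and incubated overnight at 37 ℃, 5% CO2. Loaded 90 min with Fluo 4-AM (3 μM) and probenecid (2.5 mM) in HBSS/0.1% BSA, washed, equilibrated 10 min. Ca2+ read as change in 585/525 ratio before and after compound addition; EC50 and Emax fitted from curves, Emax relative to reference agonist 4; mean ± SD, three independent experiments.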

[2] = target: T1, Free fatty acid receptor 1; test: Agonist activity at human GPR40 expressed in CHO cells assessed as increase in intracellular Ca2+ flux by Fluo 4-AM dye based assay; format: functional, cell-based
[3] = target: T1, Free fatty acid receptor 1; test: Agonist activity at human GPR40 expressed in CHO cells assessed as increase in intracellular Ca2+ flux by Fluo 4-AM dye based assay relative to 3-(4-((2',6'-dimethylbiphenyl-3-yl)methoxy)phenyl)propanoic acid; format: functional, cell-based; method in brief: as §1
[4] = target: T2, Free fatty acid receptor 4 (Homo sapiens, UniProt Q5NUL3); test: Agonist activity at human GPR120 expressed in CHO cells assessed as increase in intracellular Ca2+ flux by Fluo 4-AM dye based assay; format: functional, cell-based; method in brief: as §1
T2 sequence (Q5NUL3 whole entry): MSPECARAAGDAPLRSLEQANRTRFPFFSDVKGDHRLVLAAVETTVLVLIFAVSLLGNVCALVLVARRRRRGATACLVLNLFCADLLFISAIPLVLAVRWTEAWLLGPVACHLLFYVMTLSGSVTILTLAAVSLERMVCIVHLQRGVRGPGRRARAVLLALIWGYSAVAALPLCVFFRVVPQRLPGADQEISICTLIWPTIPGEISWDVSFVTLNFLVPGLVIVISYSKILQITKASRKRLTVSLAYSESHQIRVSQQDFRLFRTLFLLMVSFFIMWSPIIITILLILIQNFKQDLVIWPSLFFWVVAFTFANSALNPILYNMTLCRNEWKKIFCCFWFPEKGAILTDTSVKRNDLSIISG

[5] = target: Free fatty acid receptor 1 (Mus musculus) (UniProt Q76JU9); test: Agonist activity at GPR40 in mouse MIN6 cells assessed as increase in 25 mM glucose-stimulated insulin secretion at 10 uM after 1 hr by ELISA; format: cell-based
Method in brief: (§2)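 MIN6 cells pre-incubated 2 h at 37 ℃ in KRBH buffer with 0.1% BSA, then stimulated 1 h at 37 ℃ with 2 mM or 25 mM glucose, alone or with test agents. Insulin secreted into supernatant quantified by ELISA; mean ± SD of four independent experiments, compared with DMSO.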

[6] = target: T3, Peroxisome proliferator-activated receptor gamma (Homo sapiens, UniProt P37231); test: Agonist activity at PPARgamma (unknown origin) expressed in HEK293T cells by luciferase reporter gene assay; format: cell-based
T3 sequence (P37231 whole entry): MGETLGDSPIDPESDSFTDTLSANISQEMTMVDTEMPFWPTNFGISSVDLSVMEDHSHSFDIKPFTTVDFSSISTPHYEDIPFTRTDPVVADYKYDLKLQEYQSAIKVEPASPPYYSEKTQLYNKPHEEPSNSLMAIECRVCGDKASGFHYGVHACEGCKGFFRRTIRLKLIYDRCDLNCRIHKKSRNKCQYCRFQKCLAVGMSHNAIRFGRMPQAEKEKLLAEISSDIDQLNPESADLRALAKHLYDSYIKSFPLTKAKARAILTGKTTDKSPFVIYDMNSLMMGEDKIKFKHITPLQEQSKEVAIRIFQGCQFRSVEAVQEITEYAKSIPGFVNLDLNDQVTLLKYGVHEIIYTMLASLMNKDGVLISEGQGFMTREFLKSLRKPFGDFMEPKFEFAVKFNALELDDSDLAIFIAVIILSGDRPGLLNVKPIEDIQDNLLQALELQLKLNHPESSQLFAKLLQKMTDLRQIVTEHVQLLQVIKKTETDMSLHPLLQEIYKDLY

[7] = target: T1, Free fatty acid receptor 1; test: Agonist activity at human GPR40 expressed in HEK293T cells transfected with 0.05 ug of GPR40 expression plasmid assessed as increase in intracellular Ca2+ flux by Fluo 4-AM dye based assay; format: functional, cell-based; settings: HEK-293T
Method in brief: (§3)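 Plasmid titration: HEK293T cells transiently transfected with 5 μg or 0.05 μg hGPR40 expression plasmid, plated on poly-D-lysine and held 24 h. Loaded with Fluo 4-AM (3 μM) and probenecid (2.5 mM) in HBSS/0.1% BSA for 90 min, washed, equilibrated 10 min. Ca2+ response measured as change in 585/525 ratio after compound addition; mean ± SD of three experiments.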

[8] = target: T1, Free fatty acid receptor 1; test: Agonist activity at human GPR40 expressed in HEK293T cells transfected with 5 ug of GPR40 expression plasmid assessed as increase in intracellular Ca2+ flux by Fluo 4-AM dye based assay; format: functional, cell-based; settings: HEK-293T; method in brief: as §3
Mus musculus = test: Antidiabetic activity in ICR mouse assessed as decrease in blood glucose AUC at 10 mg/kg, po administered 30 mins prior to glucose challenge measured 120 mins post dose by OGTT; format: functional, organism-based
Method in brief: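 Six-week-old male ICR mice fasted 16 h, n = 10 per group, dosed orally in 0.5% methylcellulose/20% PEG400 (10 or 20 mg/kg). Oral glucose load 2.5 g/kg by gavage 30 min later. Tail-vein glucose read at -30, 0, 30, 60, 90 and 120 min; AUC0-120 min computed and compared with vehicle.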

[9] = Inhibition of hepatobiliary transporter in Sprague-Dawley rat sandwich-cultured rat hepatocytes assessed as decrease in d8-TCA by measuring biliary excretion index at 1 to 25 uM incubated for 15 mins followed by d8-TCA addition measured after 15 mins by LC-MS/MS analysis; format: ADME; settings: 0.25 h
Method in brief: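 Sandwich-cultured hepatocytes from male SD rats exposed to compound 15 min in standard HBSS. Cells rinsed and pre-incubated 15 min at 37 ℃ in standard or Ca2+-free HBSS, then incubated 15 min with compound plus 1 µM d8-TCA. Washed with ice-cold PBS; cellular d8-TCA measured by LC-MS/MS. BEI = (A_HBSS – A_Ca-free)/A_HBSS × 100%.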

[10] = target: Free fatty acid receptor 1 (Mus musculus) (UniProt Q76JU9); test: Agonist activity at GPR40 in mouse MIN6 cells assessed as increase in 25 mM glucose-stimulated insulin secretion at 300 nM after 1 hr by ELISA; format: cell-based; method in brief: as §2
[11] = target: T1, Free fatty acid receptor 1; test: Agonist activity at human GPR40 expressed in CHO cells assessed as increase in intracellular Ca2+ flux at 20 uM by Fluo 4-AM dye based assay; format: functional, cell-based; method in brief: as §1

T1 sequence (O14842 whole entry): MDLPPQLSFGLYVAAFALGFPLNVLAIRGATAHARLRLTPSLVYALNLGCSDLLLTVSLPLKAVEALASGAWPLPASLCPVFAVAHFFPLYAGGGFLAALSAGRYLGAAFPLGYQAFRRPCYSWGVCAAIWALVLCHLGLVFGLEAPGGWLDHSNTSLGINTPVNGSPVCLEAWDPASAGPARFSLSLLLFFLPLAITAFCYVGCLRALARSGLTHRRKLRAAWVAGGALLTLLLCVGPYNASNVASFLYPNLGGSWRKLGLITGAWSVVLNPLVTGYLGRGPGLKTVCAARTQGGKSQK
Chain of Free fatty acid receptor 1 (Mus musculus) (Q76JU9 whole entry): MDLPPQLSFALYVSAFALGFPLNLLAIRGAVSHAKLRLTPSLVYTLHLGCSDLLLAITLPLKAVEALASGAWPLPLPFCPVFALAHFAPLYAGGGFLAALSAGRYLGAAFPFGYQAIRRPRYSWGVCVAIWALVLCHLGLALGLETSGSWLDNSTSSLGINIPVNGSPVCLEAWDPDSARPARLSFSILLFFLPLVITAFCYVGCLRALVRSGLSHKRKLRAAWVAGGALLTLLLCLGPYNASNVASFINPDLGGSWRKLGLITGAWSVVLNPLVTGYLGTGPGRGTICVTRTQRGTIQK

## O=C(O)CCc1ccc(OCc2cccc(-c3ccc(C(F)(F)F)cc3)c2)s1
[1]
  Activity: inactive

## COc1ccc(F)c(-c2cccc(COc3ccc(CCC(=O)O)s3)c2)c1
[2]
  EC50: 580 nM

## CC#CC(CC(=O)O)c1ccc(OCc2cccc(-c3c(C)cccc3C)c2)s1 (racemic)
[2]
  EC50: 210 nM

## Cc1cccc(C)c1-c1cccc(COc2csc(CCC(=O)O)c2)c1
[3]
  Emax: 135%
[2]
  EC50: 2320 nM

## Cc1cccc(C)c1-c1cccc(OCc2ccc(CCC(=O)O)s2)c1
[3]
  Emax: 136%
[2]
  EC50: 2420 nM

## Cc1cccc(C)c1-c1cccc(COc2ccc(CCC(=O)O)s2)c1
[4]
  EC50: > 10000 nM
[5]
  Activity: inactive
[3]
  Emax: 140%
[2]
  EC50: 32 nM
[6]
  EC50: > 10000 nM

## Cc1cccc(C)c1-c1cccc(COc2ccc(C(CC(=O)O)C3CC3)s2)c1 (racemic)
[2]
  EC50: 3920 nM

## Cc1cccc(C)c1-c1cccc(COc2ccc([C@H](CC(=O)O)c3ccon3)s2)c1
[1]
  Activity: inactive

## CC/C=C\C/C=C\C/C=C\C/C=C\C/C=C\C/C=C\CCC(=O)O
[7]
  Activity: Active
[8]
  Activity: Active

## CCCC(CC(=O)O)c1ccc(OCc2cccc(-c3c(C)cccc3C)c2)s1 (racemic)
[1]
  Activity: inactive

## CCOC(CC(=O)O)c1ccc(OCc2cccc(-c3c(C)cccc3C)c2)s1 (racemic)
[2]
  EC50: 57 nM

## Cc1cc(OCCCS(C)(=O)=O)cc(C)c1-c1cccc(COc2ccc3c(c2)OC[C@H]3CC(=O)O)c1
[5]
  Activity: Active
Mus musculus
  Activity: Active
[7]
  Activity: inactive
[8]
  Activity: Active
[9]
  Activity: Not Active
[10]
  Activity: Active

## CC#C[C@H](CC(=O)O)c1ccc(OCc2cccc(-c3c(C)cc(OCCCS(C)(=O)=O)cc3C)c2)s1
[2]
  EC50: 410 nM

## Cc1cccc(C)c1-c1cccc(COc2ccc(C(C#N)CC(=O)O)s2)c1 (racemic)
[2]
  EC50: 110 nM

## Cc1cccc(C)c1-c1cccc(COc2ccc(C(C)CC(=O)O)s2)c1 (racemic)
[1]
  Activity: inactive

## COC(CC(=O)O)c1ccc(OCc2cccc(-c3c(C)cccc3C)c2)s1 (racemic)
[2]
  EC50: 210 nM

## O=C(O)CCc1ccc(OCc2cccc(-c3ccncc3Cl)c2)s1
[2]
  EC50: 2010 nM

## CCO[C@H](CC(=O)O)c1ccc(OCc2cccc(-c3c(C)cccc3C)c2)s1
[4]
  EC50: > 10000 nM
[5]
  Activity: inactive
[3]
  Emax: 147%
[2]
  EC50: 50 nM
[6]
  EC50: > 10000 nM

## CC#CC(CC(=O)O)c1ccc(OCc2cccc(-c3c(C)cc(OCC4(C)COC4)cc3C)c2)s1 (racemic)
[2]
  EC50: 450 nM

## O=C(O)CCc1ccc(OCc2cccc(-c3ccccc3C(F)(F)F)c2)s1
[2]
  EC50: 2710 nM

## Cc1cccc(C)c1-c1cccc(COc2ccc(C(CC(=O)O)c3c[nH]nn3)s2)c1 (racemic)
[1]
  Activity: inactive

## N#Cc1ccccc1-c1cccc(COc2ccc(CCC(=O)O)s2)c1
[1]
  Activity: inactive

## CC#CC(CC(=O)O)c1ccc(OCc2cccc(-c3c(C)cc(OCCCS(C)(=O)=O)cc3C)c2)s1 (racemic)
[2]
  EC50: 240 nM

## CC#CC(CC(=O)O)c1ccc(OCc2ccc(CN3CCC4(C=Cc5ccccc54)CC3)cc2)s1 (centres undefined)
[11]
  Activity: inactive

## Cc1cccc(C)c1-c1cccc(COc2cc3sc(C(=O)O)cc3s2)c1
[11]
  Activity: inactive

## CCC(CC(=O)O)c1ccc(OCc2cccc(-c3c(C)cccc3C)c2)s1 (racemic)
[1]
  Activity: inactive

## Cc1cccc(C)c1-c1cccc(COc2ccc(CC3SC(=O)NC3=O)s2)c1 (centres undefined)
[2]
  EC50: 82 nM

## Cc1cccc(C)c1-c1cccc(COc2ccc(CCC(=O)O)cc2)c1
[3]
  Emax: 100%
[2]
  EC50: 8 nM

## N#CCc1ccccc1C#Cc1ccc(CCC(=O)O)s1
[2]
  EC50: 640 nM

## Cc1cccc(C)c1-c1cccc(COc2cn(CCC(=O)O)nn2)c1
[3]
  Emax: 97.9%
[2]
  EC50: 14800 nM

## O=C(O)CCc1ccc(OCc2cccc(-c3cc(Cl)nc(Cl)c3)c2)s1
[1]
  Activity: inactive

## CC#CC(CC(=O)O)c1ccc(OCc2cccc(-c3c(C)cc(OC4CCN(C)CC4)cc3C)c2)s1 (racemic)
[1]
  Activity: inactive

## COc1ccccc1-c1cccc(COc2ccc(CCC(=O)O)s2)c1
[1]
  Activity: inactive

## NC(=O)c1ccccc1-c1cccc(COc2ccc(CCC(=O)O)s2)c1
[1]
  Activity: inactive

## Cc1cccc(C)c1-c1ccc(COc2ccc(CCC(=O)O)s2)cc1
[11]
  Activity: inactive

## Cc1cccc(C)c1-c1cccc(OCn2cc(CCC(=O)O)nn2)c1
[3]
  Emax: 95.6%
[2]
  EC50: 32200 nM

## Cc1cccc(C)c1-c1cccc(COc2cc3sc(CCC(=O)O)cc3s2)c1
[11]
  Activity: inactive

## Cc1cccc(C)c1-c1cccc(OCc2cn(CCC(=O)O)nn2)c1
[3]
  Emax: 79.9%
[2]
  EC50: 14700 nM

## CCO[C@@H](CC(=O)O)c1ccc(OCc2cccc(-c3c(C)cccc3C)c2)s1
[2]
  EC50: 40100 nM
